From PubChem BioAssay
The full list was thinned out, with hits kept by preference.
HUVEC inhibit – blocks proliferation of human endothelial cells; HUVEC proliferation, CellTiter-Glo luminescence, 72 h; stronger effect = lower value; viability, % at 10 µM (by protocol); actives 1.1% (n = 86,000); AID 648;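 active = viability at or below 30%; inactive = viability above 30%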
PTEN del growth – PTEN-deleted cell growth suppression; HCT116 PTEN-null viability, CellTiter-Glo, 60 h; stronger effect = lower value; viability, % at 10 µM; actives 1.2% (n = 140,000); AID 827;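 active = viability at or below a set limit, 4 SD under the median of all tested compounds, cut at about 3.7% in these data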;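 also: PTEN knockout HCT116 line with beta catenin targeted HCT116 as companion control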
H69AR growth 86K – blocks growth of human H69AR lung tumor cells. H69AR lung tumor viability, ATP luminescence, 72 h; stronger effect = lower value. viability, % at 10 µM. actives 6% (n = 85,000);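 active = viability at or below 40%; inactive = viability above 40%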;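 also: multidrug resistant small cell line overexpressing MRP-1 efflux transporter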
Candida biofilm – kills Candida albicans biofilms; C. albicans biofilm + clotrimazole, Alamar Blue; inhibition, % at 6 µM; actives 0.14% (n = 85,000); AID 834;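 active = inhibition above 20%; inactive = inhibition below 20%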;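 also: preformed 24 hr biofilms exposed to compound for 48 hr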
Lung fibro prol – blocks proliferation of human lung fibroblasts | LL 47 human lung fibroblast viability, ATP luminescence; stronger effect = lower value | viability, % at 10 µM | actives 1.1% (n = 85,000) | AID 719;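 active = viability at or below 50% in the single dose screen; inactive = viability above 50%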;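 also: compound exposure lasted 72 h before the ATP readout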
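Test system: LL 47 human lung fibroblasts; Quantity: 1,150 cells/well; Buffer or medium: IMEM plus 15% FBS; Dosing: tenfold compound dosing solution, DMSO at 0.1%; Timing: overnight cell rest, 72 h compound treatment at 37 °C; Detection: ATP-based CellTiter-Glo luminescent readout; Read-out basis: viability percentage against median untreated-cell control; Controls: cell-only wells, no compound.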
bCat KO growth – beta-catenin-lacking colon tumor cell growth suppression; AID 818; HCT116 beta-catenin knockout viability, CellTiter-Glo, 60 h; stronger effect = lower value; actives 1.5% (n = 140,000); viability, % at 10 µM;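 active = viability at or under a set limit, the compound median less 4 SD, cut at about 6% in these data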
Numbers stand for hits; – = inactive; · = not tested or not shown.

SMILES	HUVEC inhibit	PTEN del growth	H69AR growth 86K	Candida biofilm	Lung fibro prol	bCat KO growth
Nc1c(S(=O)(=O)c2cccc(Cl)c2)c2nc3ccccc3nc2n1/N=C/c1ccc(O)c(O)c1	6.0	1.5	1.3	–	13.7	1.1
CC(C)c1cc(C(=O)Nc2sc3c(c2C#N)CCC3)no1	–	–	26	–	–	–
COc1ccc(-c2noc(CCC(=O)Nc3ccc(C)c(C)c3)n2)cc1	–	–	–	–	–	–
Cc1nnc2sc(-c3ccc(NC(=O)c4ccc(-c5ccc(Cl)cc5Cl)o4)cc3)nn12	28	·	8.2	–	–	·
Cc1ccc2cccc(NC(=S)NC(=O)c3c(Br)cnn3C)c2n1	–	–	26	–	–	–
O=C(Cn1c(=O)oc2cc(S(=O)(=O)N3CCCC3)ccc21)Nc1cccc(C(F)(F)F)c1	–	–	37.8	–	–	–
Oc1ccc(-c2nc(-c3ccc(O)c(O)c3)cs2)cc1	–	–	12	–	46	–
CC1CCCCN1CC(=O)Nc1ccccc1Sc1ccccc1 (stereo not given)	·	–	·	·	·	–
CCc1cccc(OCCCN2C(=O)NC(C)(C)C2=O)c1	–	–	–	82	–	–
CCCCn1c(NC(=O)c2ccccc2)c(C#N)c2nc3ccccc3nc21	·	–	·	·	·	–
CC(/C=N\Nc1nnc2c(n1)[nH]c1c(C)cccc12)=C\c1ccco1	·	2.4	·	·	·	2.1
O=C(Cn1cnc2ccccc21)N/N=C/C(Br)=C/c1ccccc1	·	–	·	·	·	–
Cc1ccc(-c2cc3cccc[n+]3cc2-c2ccc(C)cc2)cc1	·	–	·	·	·	3.2
CCC1Oc2nc(SC)nnc2-c2ccccc2N1C(=O)c1ccccc1 (stereo not given)	–	–	25	–	–	–
COC(=O)Nc1ccc(S(=O)(=O)Nc2cccc3ccccc23)cc1	–	–	35	–	·	–
Cc1ccc(-c2c[n+](Cc3ccc(Cl)c(Cl)c3)c3n2CCC3)cc1	·	–	·	·	·	–
COc1ccc(-c2c3c(nc4sc5c(Cl)nc(C)nc5c24)CCC3)cc1	·	1.5	·	·	·	1.2
CCOC(=O)Cc1c(C)nc2c(-c3ccc(OC)cc3)c(C)nn2c1C	–	–	23.1	–	–	–
Cn1c(=O)c2c(nc(CN3CCN(Cc4ccccc4)CC3)n2CCN2CCOCC2)n(C)c1=O	–	–	–	–	–	–
CCOc1cc(S(=O)(=O)N2CCCCCC2)ccc1F	–	–	–	–	–	–
COc1cc(NC(=O)CN2CC(c3ccccc3)CC2=O)cc(OC)c1 (stereo not given)	–	–	–	20.4	–	–
CN1CCc2nc3ccc(Cl)cc3c(-c3ccccc3Cl)c2C1	·	–	·	·	·	–
COc1ccc(NS(=O)(=O)c2ccc3nc(COc4ccc(Cl)c(C)c4)[nH]c3c2)cc1	·	–	·	·	·	–
Cc1cccc(-n2c(SCC(=O)Nc3ccc4c(c3)OCO4)nnc2-c2ccoc2C)c1	–	–	9.2	–	–	–
COc1ccc(CC(=O)Nc2ccc(-c3noc(-c4ccc(Cl)cc4)n3)cc2)cc1	–	0.9	5.1	–	19	1.6
SMILES	HUVEC inhibit	PTEN del growth	H69AR growth 86K	Candida biofilm	Lung fibro prol	bCat KO growth
CCOC(=O)N1CCc2c(sc3c2C(=O)NC(c2ccccc2)N3)C1 (stereo not given)	–	–	32	–	–	–
NNc1nc(-c2ccccc2Cl)nc2sc3c(c12)CCCC3	·	–	·	·	·	–
NC(=O)C1(N2CCCCC2)CCN(Cc2ccccc2Cl)CC1	–	–	–	–	–	–
Cc1nc2c(ccc3nc(NC(=O)c4ccc5c(c4)OCCO5)sc32)s1	7.8	–	8.2	–	–	–
Cc1cc(/C=C2/NC(=O)NC2=O)c(C)n1-c1sc2c(c1C#N)CCCC2	·	–	·	·	·	–
CCCSc1nc(NCc2ccco2)c2c3c(sc2n1)COC(C)(C)C3	–	–	34	–	–	–
CCOC(=O)Cc1c(C)nc2c(-c3ccccc3)c(-c3ccccc3)[nH]n2c1=O	–	–	32.0	–	–	–
C1CCC(c2nn3c(-c4n[nH]c5c4CCC5)nnc3s2)CC1	–	–	–	–	–	–
CCOC(=O)N1CCN(C(=O)CSCc2ccccc2Cl)CC1	·	–	·	·	·	–
COc1ccc(CC(=O)Nc2nc3ccccc3s2)cc1S(=O)(=O)N1CCOCC1	–	–	–	·	–	–
CC1=NN(C(=O)c2ccc(Cn3cc([N+](=O)[O-])cn3)cc2)C(O)(C(F)(F)F)C1 (stereo not given)	·	–	·	·	·	–
O=C(/C=C/c1ccco1)NC(=S)Nc1cc(-c2nc3ccccc3s2)ccc1Cl	·	1.6	·	·	·	2.6
CCN(CC)c1ccc(/C=C2\C(=O)c3ccc(C(=O)O)cc3C2=O)cc1	·	–	·	·	·	–
CSc1ccccc1NC(=O)c1ccccc1N(Cc1ccccc1)S(C)(=O)=O	–	–	–	–	–	–
CC(=O)Oc1ccc(NC(=O)CSc2ccccc2)cc1	–	–	·	–	–	–
O=C(Nc1cccc2ccccc12)c1ccc([N+](=O)[O-])s1	·	3.1	·	·	·	3.9
CCOC(=O)N1CCC(NC(=O)c2cc3cc4cc(OC)ccc4nc3o2)CC1	–	–	37.5	–	–	–
CCOC(=O)c1ccccc1NC(=O)c1ccccc1N(C)S(C)(=O)=O	–	–	–	–	–	–
CCN(CC)c1ccc(NC(=O)c2cccnc2)c(C)c1	–	–	40	–	–	–
CS(=O)(=O)NCC(c1ccco1)N1CCN(c2ccc(F)cc2)CC1 (stereo not given)	·	–	·	·	·	–
Nc1ccc(-c2nc3ccc(-c4nc5ccccc5o4)cc3[nH]2)cc1	·	–	·	·	·	–
CCOC(=O)COc1ccc(/C=C/[N+](=O)[O-])c(OCC(=O)OCC)c1	·	1.9	·	·	·	4.0
CCN(CC)S(=O)(=O)c1ccc2c(c1)C(=NO)c1cc(S(=O)(=O)N(CC)CC)ccc1-2	4.3	2.8	2.6	–	37.9	1.3
CCOC(=O)c1ccccc1NC(=O)c1ccc(N(C)S(C)(=O)=O)cc1	–	–	27	–	–	–
COc1ccccc1C(=O)NCC(=O)OCC(=O)c1ccc2c(c1)-c1ccccc1C2	·	–	·	·	·	–
SMILES	HUVEC inhibit	PTEN del growth	H69AR growth 86K	Candida biofilm	Lung fibro prol	bCat KO growth
CC(=O)N1CC[n+]2c(-c3ccc(Cl)cc3Cl)csc21	·	–	·	·	·	–
Cc1cccc(NC(=O)c2c(O)c3cccc4c3n(c2=O)CC4)c1	–	·	–	–	–	·
CN1CCN(Cc2nc3ccccc3c(=O)n2Cc2nc(-c3ccccc3F)cs2)CC1	·	–	·	·	·	–
Cn1c(=O)c2c(nc(CN3CCN(Cc4ccccc4)CC3)n2Cc2ccc(Cl)cc2)n(C)c1=O	–	–	10	–	45	–
COc1ccc(CCn2c(C)cc(C(=O)CSc3nnnn3-c3ccccc3)c2C)cc1OC	–	–	–	–	–	–
Cc1cc(C)c(C(=O)c2ccc(C(=O)N(C(C)C)C(C)C)cc2)c(C)c1	–	–	23.9	–	–	–
COC(=O)c1ccccc1NC(=O)c1cc(-c2cccc(OC)c2)on1	–	·	–	–	–	·
CC(NC(=O)/C=C/c1ccco1)c1nc2ccccc2n1Cc1cccc(Cl)c1 (stereo not given)	·	–	·	·	·	–
CCOc1cc(CNCCO)cc(Br)c1OCc1ccc(Cl)cc1	·	1.2	·	·	·	1.7
Cc1ccc2c(c1)[nH]c1c(N3CCN(Cc4ccccc4)CC3)ncnc12	15	–	–	–	–	–
Cc1nc2c3cc(F)ccc3n(Cc3ccc(F)cc3)c2s1	·	–	·	·	·	–
CCOc1cc(S(=O)(=O)NCc2ccc3c(c2)OCO3)c(C)cc1C	–	–	–	–	–	–
